Source: PubChem BioAssay (several laboratories)
aDG glyco up = increases alpha dystroglycan glycosylation. AID 624168. 360,000 tested, 0.22% active. Pro5-aDG cells, alpha-DG glycosylation AlphaScreen (IIH6); 0% Pro5, 100% B10-LARGE cell signal. activation, % at 10 µM;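 active = activation of at least 8% versus controls, or a plate z-score of at least 8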;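 also: Pro5 are CHO cells carrying HIG-tagged alpha-DG that lacks glycosylation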
GC-B act = GC-B (human) receptor activation; P20594; HEK293-GC-B cells, CNP EC30, cGMP TR-FRET; 0% at EC30 CNP, 100% saturating CNP; activation, % at 10 µM; 370,000 tested, 0.11% active; AID 1920062;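 active = activation at 10 µM reaching about 35% in either raw or pattern-adjusted values, limit read from the data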
NR3A LBD binder = modulates the human NR3A ligand-binding domain; NR3A LBD differential scanning fluorimetry, Tm shift; 0% = protein alone, 100% = glycine-bound protein; 340,000 tested, 2.5% active; Tm shift relative to glycine control, % at 25 µM;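 active = melting temperature shift of at least 10% of the positive control shift, at one fixed dose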
Lipid droplet = hepatic lipid droplet formation modulation; AML12 mouse hepatocytes, oleate lipid droplets, BODIPY imaging; inhibition, % at 6.5 µM; 240,000 tested, 0.4% active; AID 1656;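 active = lipid droplet intensity inhibited by at least 50%, with more than 500 cells counted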
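Assay system: AML12 hepatocytes (mouse) / Also added: 100 µM oleic acid challenge / Times: overnight treatment with compound plus oleate / Detection: high-content imaging of BODIPY-stained droplets and DAPI nuclei / Evaluation: % inhibition of lipid droplet signal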
JMJD2C inh = inhibitors of human GASC-1 (JMJD2C) demethylase. Q9H3R0. GST-JMJD2C(1-420) H3K9me3 demethylation, DELFIA europium. inhibition, % at 2.35 µM. 330,000 tested, 0.069% active. AID 2099;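 active = more than half of a compound's replicate wells show inhibition beyond 50%, single wells judged on their own value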;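 also: signal counts dimethyl H3K9 product captured on neutravidin plate; 0% = median of DMSO wells and 100% = 0.3 times that DMSO median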
NPR1 activator = GC-A (human) enzyme activation. HEK293 GC-A cells, cGMP TR-FRET, EC30 ANP; 0% at EC30 ANP, 100% saturating ANP. activation, % at 10 µM. 370,000 tested, 0.14% active; in the data active = activation above about 40%
Target sequence (P16066 whole entry, looked up): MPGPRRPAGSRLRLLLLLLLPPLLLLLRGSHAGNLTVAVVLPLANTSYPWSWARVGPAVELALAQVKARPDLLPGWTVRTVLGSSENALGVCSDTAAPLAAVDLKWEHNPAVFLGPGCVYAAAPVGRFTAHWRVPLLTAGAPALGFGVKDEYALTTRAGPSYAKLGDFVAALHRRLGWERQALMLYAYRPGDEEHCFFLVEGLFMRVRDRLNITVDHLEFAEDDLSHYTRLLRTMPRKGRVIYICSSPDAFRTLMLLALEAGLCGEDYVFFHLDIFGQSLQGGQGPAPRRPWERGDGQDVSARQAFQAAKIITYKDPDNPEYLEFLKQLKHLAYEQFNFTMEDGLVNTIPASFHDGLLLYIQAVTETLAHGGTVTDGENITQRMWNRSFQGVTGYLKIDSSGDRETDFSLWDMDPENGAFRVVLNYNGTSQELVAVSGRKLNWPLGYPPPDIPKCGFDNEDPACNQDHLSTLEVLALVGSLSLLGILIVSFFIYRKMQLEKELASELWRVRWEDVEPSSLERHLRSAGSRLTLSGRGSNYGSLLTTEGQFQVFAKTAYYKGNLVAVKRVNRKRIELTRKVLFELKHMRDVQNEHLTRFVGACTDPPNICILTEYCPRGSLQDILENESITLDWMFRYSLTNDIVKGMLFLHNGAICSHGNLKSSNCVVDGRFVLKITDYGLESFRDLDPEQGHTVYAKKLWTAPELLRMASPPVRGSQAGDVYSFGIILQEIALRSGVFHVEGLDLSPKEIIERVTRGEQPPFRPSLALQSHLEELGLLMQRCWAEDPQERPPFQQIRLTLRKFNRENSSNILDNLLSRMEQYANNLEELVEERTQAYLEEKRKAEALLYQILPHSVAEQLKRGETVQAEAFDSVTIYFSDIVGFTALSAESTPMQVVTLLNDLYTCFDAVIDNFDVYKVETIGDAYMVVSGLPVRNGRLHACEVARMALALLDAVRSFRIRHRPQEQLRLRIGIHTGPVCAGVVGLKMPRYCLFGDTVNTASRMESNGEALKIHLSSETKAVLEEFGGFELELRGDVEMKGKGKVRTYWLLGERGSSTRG
Starred values were filed as active, the others as inactive; . = no result given. An excerpt weighted towards active compounds, which were near 3% of everything screened.

SMILES	aDG glyco up	GC-B act	NR3A LBD binder	Lipid droplet	JMJD2C inh	NPR1 activator
CSc1ccccc1NC(=O)COC(=O)CCc1ccccc1	0	-2	14*	-1	-1	-4
COC(=O)[C@]12C[C@H](CC(=O)NCc3ccccc3)C(=O)N(Cc3ccccc3)C1=C[C@H](C(C)C)O[C@@H]2C1CC1	.	-1	.	.	.	-7
COc1ccc(/C=N/NC(=O)c2[nH]c(C)c(C(=O)N/N=C/c3ccc(OC)cc3)c2C)cc1	0	4	9	11	-3	-3
C#CCOCCOCCOCCNc1nc(N2CCN(C(=O)CCCCCCCCCCNC(=O)[C@H]([C@@H](C)CC)n3cc(CCCCN=C(N)N)nn3)CC2)nc(N2CCN(C(=O)CCCCCCCCCCNC(=O)[C@H](CO)n3cc(CCCCCN)nn3)CC2)n1	-1	.	17*	.	-22	.
Cc1nn(-c2ccccc2)c2sc(C(=O)NC3CCCC3)cc12	.	0	.	.	.	5
CC(C)c1cc(C(C)C)c(S(=O)(=O)N2CCC(C(=O)NCC3COCCO3)CC2)c(C(C)C)c1 (stereo not drawn)	.	-8	.	.	.	0
O=C(CSc1ccc2ccccc2c1Br)Nc1cccc(S(=O)(=O)NC2=NCCCCC2)c1	0	-2	12*	-27	-5	-4
Cc1cc(NC(=O)COC(=O)C2CC(=O)N(c3cccc(Cl)c3)C2)no1 (stereo not drawn)	0	2	0	-51	-8	-4
O=C(Nc1cccc(NC(=O)c2nccc3ccccc23)c1)c1ccco1	0	4	19*	.	-12	5
COc1cccc(NC(=O)NCCC2=CCCCC2)c1	0	0	0	-1	1	1
CCOC(=O)CC[C@@]1(C(=O)OCC)C[C@@H](CC(=O)N2CCCC2)C(=O)N2CCCC=C21	.	0	.	.	.	2
COc1ccc(-c2nn(-c3ccccc3)cc2C(=O)N(C)CC(=O)Nc2ccccc2Br)cc1	0	1	-5	.	.	-2
O=C(CCCC1=NS(=O)(=O)c2ccccc2N1)N1CCN(c2ccccc2Cl)CC1	.	-7	.	.	.	-5
O=C(CSc1nnc(-c2cccs2)o1)Nc1cccc2ccccc12	.	2	.	.	.	3
O=C(c1cccc(S(=O)(=O)N2CCCCCC2)c1)N1CCN(c2ccccc2F)CC1	0	0	17*	1	-6	-3
Cc1ccc(C)c(CN2CCC(n3nccc3NC(=O)CCCc3ccccc3)CC2)c1	0	-13	2	0	1	-6
CCCCCC(=O)N1C[C@@H](n2cc(C3CC3)nn2)[C@H](O)C[C@@H]1c1ccc(C)cc1	0	-20	.	.	.	-12
COc1ccc(/C(C)=N/N=C(\C)c2ccc(OC)cc2OC)c(OC)c1	0	-14	12*	-6	2	-25
CCOC(=O)C1=NOC(CNC(=O)c2c(-c3ccccc3Cl)noc2C)C1 (stereo not drawn)	0	-1	14*	-1	-1	0
C/C(=N/NC(=O)c1ccoc1C)c1cccc(NC(=O)C(F)(F)F)c1	0	-3	2	-4	0	5
O=c1c2ccccc2n(Cc2ccccc2)n1[C@@H](Cc1ccccc1)Cn1cc(-c2ccc(-c3ccccc3)cc2)nn1	.	-3	.	.	.	1
N#C/C(=C\Nc1ccccc1O)c1nc2ccccc2o1	0	9	27*	-22	-1	12
Cc1ccc(-c2nn(-c3ccccc3)cc2/C=N/NS(=O)(=O)c2ccccc2)cc1	0	-3	24*	.	-24	3
NC(CCc1ccccc1)c1csc(Nc2nccc(C(F)(F)F)n2)n1 (stereo not drawn)	0	-1	.	.	.	-1
CCOc1ccc(OCCC(=O)OC(C)C(=O)Nc2ccc(C(C)=O)cc2)cc1 (stereo not drawn)	0	1	20*	-1	5	1
SMILES	aDG glyco up	GC-B act	NR3A LBD binder	Lipid droplet	JMJD2C inh	NPR1 activator
Cc1ccc(NC(=O)CSc2nnc(-c3cccnc3)n2Cc2ccco2)cc1C	.	-9	.	.	.	-7
O=C(Cc1ccc(Cl)cc1)Nc1ccc2oc(=O)ccc2c1	0	-5	0	15	0	-1
COc1ccc(-c2cc(C(=O)OCC(=O)N3CCOCC3)c3ccccc3n2)cc1	0	-5	2	.	12	6
COc1ccc(C(=O)Nc2ccc(NC(=O)c3ccco3)cc2)cc1	0	-1	16*	2	7	1
CC(C)(C)c1ccc(C(=O)Nc2cc(Cl)ccc2-c2nn[nH]n2)cc1	.	-6	.	.	.	-1
COc1cc(NS(=O)(=O)c2ccc(F)cc2)c(C(=O)O)cc1OC	3	-2	12*	.	-62	-4
COc1ccc(-c2cn[nH]c2-c2ccc(OC)cc2O)cc1	0	0	.	-3	-2	12
CC(=O)N(C(C)=O)c1ccc(Oc2ccc(Oc3ccc(N(C(C)=O)C(C)=O)cc3)cc2)cc1	0	1	.	.	.	5
COc1ccc(Cl)cc1C(=O)Nc1ccc(S(=O)(=O)N2CCCC2)cc1	0	-4	20*	2	15	16
Nc1nc(=S)[nH]c2c1C1(CCCC1)Cc1ccccc1-2	0	1	-1	.	8	-5
CCc1noc2cc(-c3ccccc3)n(C)c(=O)c12	.	-1	.	.	.	3
CCOC(=O)c1cc(-c2csc(COc3ccccc3Cl)n2)on1	0	8	2	15	-2	63*
O=[N+]([O-])c1ccc(NC(=S)NCCc2ccc(F)cc2)cc1	0	7	30*	2	-2	13
O=C(C1CC1)C1(C(=O)N2CCOCC2)CC(c2ccccn2)=NO1 (stereo not drawn)	.	-6	.	.	.	4
OC(c1ccccc1)(c1nc(-c2cc3ccccc3o2)cs1)C(F)(F)F (stereo not drawn)	0	-2	.	.	.	9
Cc1[nH]c2ccccc2c1N=Nc1ccc(F)cc1	0	-7	25*	22	-17	9
Cc1csc(NC(=O)C2CC(=O)N(c3ccc(C)c(C)c3)C2)n1 (stereo not drawn)	0	1	0	-26	5	-5
O=C(c1ccc(F)c(F)c1)N1CCC(Oc2cccnc2)CC1	.	1	.	.	.	3
CC(=O)c1ccc(NC(=O)Nc2ccccc2)cc1	0	1	27*	6	3	9
CCOc1ccc(S(=O)(=O)N2CCC(C(=O)N3CCc4ccccc4C3)CC2)cc1	0	-2	20*	-8	-21	-5
O=C(CSc1ccc(-c2nc3ccccc3[nH]2)cn1)Nc1ccc(S(=O)(=O)NC2CC2)cc1	0	10	21*	1	-3	5
CC(=O)Nc1ccc(C(=O)N/N=C/c2ccc(F)cc2)cc1	0	-4	-28	5	-15	-5
Cc1ccc(Sc2ccc(/C=C3/C(=O)NN(c4ccccc4)C3=O)o2)cc1	0	3	0	8	1	2
